Reference: ChEMBL document CHEMBL2203116, “Synthesis and evaluation of novel carbon-11 labeled oxopurine analogues for positron emission tomography imaging of translocator protein (18 kDa) in peripheral organs” (J Med Chem, 2011)

Key:
Assay type in all cases: ADME, organism-based; call rule not given here
[1] = tested on: Brain; assay: Biodistribution in Sprague-Dawley rat brain at 0.19 nmol, iv by gamma counting; conditions: in vivo
Outline: (§1)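 Male Sprague-Dawley rats were given intratracheal LPS (E. coli O127:B8, 5.0 mg/kg in 50 μL saline) or 50 μL saline vehicle 24 h before tracer. [11C]Radioligand (16 MBq/200 μL, 0.19 nmol) in saline was injected via the tail vein. Rats were killed at 30 min (n = 4 per group). Tissues were weighed and gamma-counted, expressed as decay-corrected %ID/g.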

[2] = tested on: Heart; assay: Biodistribution in Sprague-Dawley rat heart at 0.19 nmol, iv by gamma counting; conditions: in vivo; outline: as §1
[3] = tested on: Kidney; assay: Biodistribution in LPS-treated Sprague-Dawley rat kidney at 0.19 nmol, iv by gamma counting; conditions: in vivo; outline: as §1
[4] = tested on: Lung; assay: Biodistribution in LPS-treated Sprague-Dawley rat lung at 0.19 nmol, iv by gamma counting; conditions: in vivo; outline: as §1
[5] = tested on: Liver; assay: Drug uptake in Sprague-Dawley rat liver at 0.15 nmol, iv after 27.5 mins by PET scanning; conditions: in vivo
Outline: (§2)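 Male Sprague-Dawley rats (6–8 weeks old), isoflurane-anesthetized, prone. ROIs on lung, heart, kidney, liver, small intestine and cardiac blood pool. Uptake decay-corrected to injection time and expressed as SUV (body-weight normalized). n = 4, mean ± SD.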

[6] = tested on: Intestine; assay: Drug uptake in Sprague-Dawley rat small intestine at 0.15 nmol, iv up to 30 mins by PET scanning; conditions: in vivo, 0.5 h; outline: as §2
[7] = tested on: Rattus norvegicus; assay: Biodistribution in LPS-treated Sprague-Dawley rat small intestine at 0.19 nmol, iv by gamma counting; conditions: in vivo; outline: as §1
[8] = tested on: Rattus norvegicus; assay: Biodistribution in Sprague-Dawley rat small intestine at 0.19 nmol, iv by gamma counting; conditions: in vivo; outline: as §1
[9] = tested on: Lung; assay: Drug uptake in Sprague-Dawley rat lung at 0.15 nmol, iv pretreated with unlabeled AC-5216 by PET scanning; conditions: in vivo; outline: as §2
[10] = Metabolic stability in Sprague-Dawley rat kidney assessed as unchanged compound at 0.32 nmol, iv after 30 mins by analytical radio- HPLC; conditions: read-out: Stability
Outline: (§3)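 Rats (n = 3) given radioligand iv (37 MBq/100 μL, 0.32 nmol) and killed at 30 min. Heart and kidney homogenized in ice-cold MeCN/H2O 4/6, centrifuged 15000 rpm for 1 min at 4 °C. Supernatant run on analytical radio-HPLC (C18, MeCN/H2O 4/6). Percent parent = parent peak area over total peak areas, decay-corrected. Mean ± SD.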

[11] = tested on: Liver; assay: Drug uptake in Sprague-Dawley rat liver at 0.15 nmol, iv up to 30 mins by PET scanning; conditions: in vivo, 0.5 h; outline: as §2
[12] = tested on: Brain; assay: Biodistribution in LPS-treated Sprague-Dawley rat brain at 0.19 nmol, iv by gamma counting; conditions: in vivo; outline: as §1
[13] = Metabolic stability in Sprague-Dawley rat heart assessed as unchanged compound at 0.32 nmol, iv after 30 mins by analytical radio- HPLC; conditions: read-out: Stability; outline: as §3
[14] = tested on: Lung; assay: Drug uptake in Sprague-Dawley rat lung at 0.15 nmol, iv after 2 mins by PET scanning; conditions: in vivo; outline: as §2

Drug uptake [1]: 0.02 % ID/g
Drug uptake [2]: 2.1 % ID/g
Drug uptake [3]: 1.97 % ID/g
Drug uptake [4]: 3.54 % ID/g
SUV [5]: 0.5
Drug uptake [6]: Active
Drug uptake [7]: 2.68 % ID/g
Drug uptake [8]: 1.57 % ID/g
Drug uptake [9]: Not Active
remaining at 0.5 h [10]: 94.7%
Drug uptake [11]: Active
Drug uptake [12]: 0.02 % ID/g
remaining at 0.5 h [13]: 93.8%
SUV [14]: 3.4
Compound: CCN(Cc1ccncc1)C(=O)Cn1c(=O)n([11CH3])c2cnc(-c3ccccc3)nc21
